Data taken from ChEMBL document CHEMBL5380838, “Novel Aryl Sulfonamide Derivatives as NLRP3 Inflammasome Inhibitors for the Potential Treatment of Cancer” (J Med Chem, 2023).
Activity calls are given as the source filed them. No cut-off for these calls is given here.

What was measured:
B16-F10 [1] = experiment: Effect on pro-IL-1beta expression in cytosolic luciferase-transfected mouse B16-F10 cells xenografted in C57BL/6 mouse at 25 mg/kg, ip administered thrice weekly measured after 14 days by Western blot analysis; format: functional, organism-based; details: time 14.0 day
Procedure, shortened: (§1)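 Tumors from luciferase-expressing B16-F10 grafts in C57BL/6 mice, dosed IP at 25 mg/kg thrice weekly (DMSO controls), were excised at endpoint and homogenized in sucrose/HEPES/IGEPAL lysis buffer. Lysates were western blotted and bands expressed as fold ratio over β-actin (n = 5).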

[2] = Metabolic stability in mouse liver microsomes assessed as intrinsic clearance measured per mg protein at 1 uM measured upto 60 mins by LC-MS/MS analysis; format: ADME, Microsome; details: read-out: CLH
Procedure, shortened: (§2)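 Pooled human or CD-1 male mouse liver microsomes at 0.5 mg/mL with test compound 1 µM in 50 mM phosphate pH 7.4 and 3 mM MgCl2, preincubated 10 min at 37 °C. Percent parent remaining vs 0 min measured by LC-MS/MS. Cli = k/microsomal conc. × 1000; mean ± SD, n = 2.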

[3] = Half life in C57BL/6 mouse at 25 mg/kg, ip measured for 0.083 to 24 hrs by LC-MS/MS analysis; format: ADME, organism-based; details: in vivo, time 0.083-24 hrs
Procedure, shortened: (§3)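 Female C57BL/6 mice, 8 weeks old, 25–30 g, given a single IP dose of 25 mg/kg. Sampling at 5 and 20 min and 1, 2, 3, 6, 8 and 24 h, 3 mice per timepoint; Li-heparin plasma from the cava vein. ACN/MeOH precipitation with diclofenac internal standard, then LC-MS/MS in ESI(−) MRM mode, range 1–2000 ng/mL. Noncompartmental analysis, linear trapezoidal AUC.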

THP-1 [4] = experiment: Cytotoxicity against human THP-1 cells assessed as reduction in cell viability at 1 uM measured after 48 hrs by RealTime-Glo MT assay; format: toxicity, cell-based; details: thp-1, 48 h
Procedure, shortened: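 THP-1 cells (10 × 10^4/well) treated with inhibitors at 1 µM and kept 48 h; RealTime-Glo reagent added, luminescence read every 12 h as a proxy for metabolically active cells; means of RLU ± SEM.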

[5] = Metabolic stability in human liver microsomes assessed as half life measured per mg protein at 1 uM measured upto 60 mins by LC-MS/MS analysis; format: ADME, Microsome; procedure, shortened: as §2
[6] = Cmax in C57BL/6 mouse at 25 mg/kg, ip measured for 0.083 to 24 hrs by LC-MS/MS analysis; format: ADME, organism-based; set-up: time upper 24 hrs, dose 25 mg/kg, time lower 0.083 hrs, route ip; details: in vivo; procedure, shortened: as §3
B16-F10 [7] = experiment: Antitumor activity against cytosolic luciferase-transfected mouse B16-F10 cells xenografted in C57BL/6 mouse assessed as tumor reduction at 25 mg/kg, ip administered thrice weekly measured after 14 days by bioluminescence assay; format: functional, organism-based; details: time 14.0 day
Procedure, shortened: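 Female C57BL/6 mice aged 6–8 weeks inoculated subcutaneously with 1 × 10^6 B16-F10 cells stably expressing cytosolic luciferase. From day 5, IP dosing of 25 mg/kg thrice weekly, DMSO for controls, five mice per group. Imaging after IP D-luciferin 150 mg/kg under 2.5% isoflurane, read after 15 min. Caliper volume = π/6 × a × b². Tumors excised day 14.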

BMDM [8] = experiment: Effect on NLRP3-ASC interaction in LPS-treated mouse BMDM cells at 1 uM incubated for 30 mins followed by ATP stimulation for 1 hr by co-immunoprecipitation based Western blot analysis; format: functional, cell-based; details: time 90.0 min
Procedure, shortened: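 BMDMs (1 × 10^7) primed with LPS 2 h, treated 1 µM compound 30 min, then ATP 1 h; lysed in HEPES/NaCl/glycerol/EDTA/0.5% Triton buffer with protease/phosphatase inhibitors; NLRP3–ASC co-immunoprecipitation, bait eluted in Laemmli buffer, western blot; representative of three independent experiments.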

B16-F10 [9] = experiment: Effect on cleaved caspase-1 expression in cytosolic luciferase-transfected mouse B16-F10 cells xenografted in C57BL/6 mouse at 25 mg/kg, ip administered thrice weekly measured after 14 days by Western blot analysis; format: functional, organism-based; details: time 14.0 day; procedure, shortened: as §1
[10] = Clast in C57BL/6 mouse at 25 mg/kg, ip measured for 0.083 to 24 hrs by LC-MS/MS analysis; format: ADME, organism-based; details: in vivo, time 0.083-24 hrs; procedure, shortened: as §3
[11] = Tlast in C57BL/6 mouse at 25 mg/kg, ip measured for 0.083 to 24 hrs by LC-MS/MS analysis; format: ADME, organism-based; details: in vivo, time 0.083-24 hrs; procedure, shortened: as §3
B16-F10 [12] = experiment: Effect on ASC expression in cytosolic luciferase-transfected mouse B16-F10 cells xenografted in C57BL/6 mouse at 25 mg/kg, ip administered thrice weekly measured after 14 days by Western blot analysis; format: functional, organism-based; details: time 14.0 day; procedure, shortened: as §1
B16-F10 [13] = experiment: Effect on total caspase-1 expression in cytosolic luciferase-transfected mouse B16-F10 cells xenografted in C57BL/6 mouse at 25 mg/kg, ip administered thrice weekly measured after 14 days by Western blot analysis; format: functional, organism-based; details: time 14.0 day; procedure, shortened: as §1
THP-1 [14] = experiment: Suppression of caspase-1 expression in LPS-treated human THP-1 cells at 1 to 1000 nM incubated for 30 mins followed by ATP stimulation for 1 hr by […]; format: functional, cell-based; details: dose 1-1000 nM, time 90.0 min
Procedure, shortened: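 PMA-differentiated THP-1 cells (1 × 10^6/well) primed with LPS 1 µg/mL for 3 h, then DMSO or compound in serum-free medium for 30 min, then 5 mM ATP for 1 h. RIPA lysates (20 µg) and concentrated supernatants run on SDS-PAGE and western blotted for NLRP3, ASC, caspase-1 and IL-1β, normalized to GAPDH; three independent experiments.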

THP-1 [15] = experiment: Suppression of caspase-1 p10 expression in LPS-treated human THP-1 cells at 1 to 1000 nM incubated for 30 mins followed by ATP stimulation for 1 hr […]; format: functional, cell-based; details: dose 1-1000 nM, time 90.0 min
B16-F10 [16] = experiment: Antiproliferative activity against cytosolic luciferase-transfected mouse B16-F10 cells xenografted in C57BL/6 mouse assessed as effect on cell growth at 25 mg/kg, ip administered thrice weekly measured after 5 days; format: functional, organism-based; details: time 5.0 day
Mus musculus = experiment: Antiinflammatory activity in LPS-induced C57BL/6 mouse assessed as reduction in IL-1beta production in plasma at 25 mg/kg, ip pretreated for 30 mins followed by LPS induction measured after 4 hrs by ELISA method; format: functional, organism-based; details: time 4.5 hrs
Procedure, shortened: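 C57BL/6 mice given inhibitor 25 mg/kg IP (vehicle DMSO) 30 min before IP LPS 1 mg/kg; after 4 h, peritoneal exudate and blood collected, plasma from centrifugation 1000g 15 min 4 °C; IL-1β measured by ELISA; mean ± SEM of three independent experiments.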

BMDM [17] = experiment: Effect on AIM2 inflammasome activation in LPS-treated mouse BMDM cells assessed as IL-1beta release at 1 uM incubated for 30 mins followed by Poly (dA:dT) stimulation for 4 hrs by ELISA method; format: functional, cell-based; details: time 270.0 min
Procedure, shortened: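 BMDMs primed with LPS 100 ng/mL for 3 h, then compound 1 µM in serum-free medium for 30 min, then poly(dA:dT) 1 µg/mL transfected with lipofectamine 2000 for 4 h; supernatant mouse IL-1β by ELISA.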

BMDM [18] = experiment: Effect on NLRC4 inflammasome activation in LPS-treated mouse BMDM cells assessed as IL-1beta release at 1 uM incubated for 30 mins followed by Salmonella typhimurium flagellin stimulation for 2 hrs by ELISA method; format: functional, cell-based; details: time 150.0 min
Procedure, shortened: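 BMDMs primed with LPS 100 ng/mL for 3 h, then compound 1 µM in serum-free medium for 30 min, then flagellin 100 ng/mL for 2 h; supernatant mouse IL-1β by ELISA.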

For `CC(C)[C@H](NS(=O)(=O)c1ccc([N+](=O)[O-])cc1)C(=O)Nc1c2c(cc3c1CCC3)CCC2`, which Activity (B16-F10 [1]) is on record?
The Activity was “inactive”.

And the microsomal CLint at 1 µM [2]?
Its microsomal CLint at 1 µM is 4.8 µL/min/mg.

What about the half-life [3] of the same compound?
The half-life was 570 min.

What about the Activity (THP-1 [4]) of the same compound?
Its Activity is “Non-Toxic”.

What about the half-life at 1 µM [5] of the same compound?
The half-life at 1 µM was 30.5 min.

And the Cmax [6]?
Its Cmax is 1670 ng/mL.

What about the Activity (B16-F10 [7]) of the same compound?
Its Activity is “Active”.

And the Activity (BMDM [8])?
The Activity was “inactive”.

What about the Activity (B16-F10 [9]) of the same compound?
The Activity was “inactive”.

What about the Clast [10] of the same compound?
The Clast was 67 ng/mL.

And the Tlast [11]?
The Tlast was 24 h.

And the Activity (B16-F10 [12])?
Its Activity is “inactive”.

And the Activity (B16-F10 [13])?
Its Activity is “inactive”.

What about the Activity (THP-1 [14]) of the same compound?
Its Activity is “inactive”.

What about the Activity (THP-1 [15]) of the same compound?
The Activity was “Active”.

And the Activity (B16-F10 [16])?
The Activity was “inactive”.

What about the Activity (Mus musculus) of the same compound?
The Activity was “Active”.

What about the Activity (BMDM [17]) of the same compound?
Its Activity is “inactive”.

What about the Activity (BMDM [18]) of the same compound?
Its Activity is “inactive”.
